Measurements pooled from the literature.
Each line is one published result; the experiments were not run side by side. Values after ≈ are worked out from the molar mass of the structure shown.
Organism: Staphylococcus aureus

CN[C@H](CC(C)C)C(=O)N[C@H]1C(=O)N[C@@H](CC(N)=O)C(=O)N[C@H]2C(=O)N[C@H]3C(=O)N[C@H](C(=O)N[C@H](C(=O)O)c4cc(O)cc(O)c4-c4cc3ccc4O)[C@H](O)c3ccc(c(Cl)c3)Oc3cc2cc(c3O[C@@H]2O[C@H](CO)[C@@H](O)[C@H](O)[C@H]2O[C@H]2C[C@](C)(N)[C@H](O)[C@H](C)O2)Oc2ccc(cc2Cl)[C@H]1O gave an inhibition zone of 21 mm (microbial growth; disc diffusion; ATCC29213; 250 µg/disc; 24 h).
With CN(C[C@@H]1COCCO1)S(=O)(=O)Nc1ccc2ccc3ncc(-c4cnn(C)c4)cc3c(=O)c2c1 the MIC was 30 µM (≈ 14.9 µg/mL) (microbial growth; NCTC8325).
O=C(O)CN1C(=O)/C(=C/c2ccc(-c3ccc(N(c4ccccc4)c4ccccc4)cc3)cc2)SC1=S has an MBC of 31.3 µg/mL (≈ 59.9 µM) (microbial killing; broth dilution; ATCC25923).
[H]/N=C(/N)N[C@H]1[C@H](O)[C@@H](O)[C@H](O[C@@H]2O[C@@H](C)[C@](O)(C=O)[C@H]2O[C@@H]2O[C@@H](CO)[C@H](O)[C@@H](O)[C@@H]2NC)[C@@H](N/C(N)=N\[H])[C@@H]1O has an inhibition zone of 22 mm (microbial growth; well diffusion; NCIM5021; 500 µg/mL).
O=C1NC(=S)N/C1=C\c1ccc(-c2ccc(N(c3ccccc3)c3ccccc3)cc2)c2ccccc12 has an MBC of greater than 1000 µg/mL (microbial killing; broth dilution; ATCC6538).
With COc1ccc2nc(-n3nc(C)c4c3-c3ccccc3C4=O)sc2c1 the inhibition zone was 13 mm (microbial growth; well diffusion; NCIM5021; 1000 µg/mL).
The MIC of CC(=O)c1c(C)c2cnc(Nc3ccc(N4CCNCC4)cn3)nc2n(C2CCCC2)c1=O is reported as greater than 30 µM (microbial growth; NCTC8325).
The MBC of O=C1NC(=S)S/C1=C\c1c2ccccc2c(-c2ccc(N(c3ccccc3)c3ccccc3)cc2)c2ccccc12 is reported as greater than 1000 µg/mL (microbial killing; broth dilution; ATCC25923).
For CCc1cccc(CC)c1NC(=O)N1Cc2[nH]nc(NC(=O)c3ccc(N4CCN(C)CC4)cc3)c2C1, the MIC was greater than 30 µM (microbial growth; NCTC8325).
The inhibition zone of COc1ccc2nc(-n3nc(CC(C)C)c4c3-c3ccccc3C4=O)sc2c1 is reported as 12 mm (microbial growth; well diffusion; NCIM5021; 125 µg/mL).
